Measurements from ChEMBL document CHEMBL1130071, “Pyrrolomorphinans as delta opioid receptor antagonists. The role of steric hindrance in conferring selectivity” (J Med Chem, 1997).

What follows are compounds tested against Mu-type opioid receptor (Cavia porcellus) (UniProt P97266) (assay: Agonist activity against guinea pig ileum Opioid receptor mu 1).
Chain of Mu-type opioid receptor (Cavia porcellus) (P97266 whole entry): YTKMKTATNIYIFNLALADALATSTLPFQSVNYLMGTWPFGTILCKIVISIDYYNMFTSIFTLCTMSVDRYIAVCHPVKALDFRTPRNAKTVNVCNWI
Format: functional, tissue-based
Method in brief: (§1)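 Agonist activity in MVD or GPI preparations; ligands that were not full agonists tested at 1 µM, activity expressed as percent of maximal response.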
For CC(C)Cc1[nH]c2c(c1-c1ccccc1)C[C@@]1(O)C3Cc4ccc(O)c5c4C1(CCN3CC1CC1)[C@H]2O5 (some centres undefined), the IC50 ratio was 4.1.
Compound Cc1[nH]c2c(c1C)C[C@@]1(O)C3Cc4ccc(O)c5c4C1(CCN3CC1CC1)[C@H]2O5 (some centres undefined) has an IC50 ratio of 1.5.
For CCCCc1c(CC(C)C)[nH]c2c1C[C@@]1(O)C3Cc4ccc(O)c5c4C1(CCN3CC1CC1)[C@H]2O5 (some centres undefined), the IC50 ratio was 0.76.
Cc1[nH]c2c(c1-c1ccccc1)C[C@@]1(O)C3Cc4ccc(O)c5c4C1(CCN3CC1CC1)[C@H]2O5 (some centres undefined) gave an IC50 ratio of 0.9.
Cc1[nH]c2c(c1Cc1ccccc1)C[C@@]1(O)C3Cc4ccc(O)c5c4C1(CCN3CC1CC1)[C@H]2O5 (some centres undefined) showed an IC50 ratio of 1.3.
CCCCc1c(C)[nH]c2c1C[C@@]1(O)C3Cc4ccc(O)c5c4C1(CCN3CC1CC1)[C@H]2O5 (some centres undefined) was tested, and the IC50 ratio was 2.1.

Each compound was assayed against Kappa-type opioid receptor (Mus musculus, UniProt P33534) (assay: Binding affinity against Opioid receptor kappa 1 binding in ICR mouse brain membranes using the radioligand [3H]U-69593).
Chain of Kappa-type opioid receptor (P33534 whole entry): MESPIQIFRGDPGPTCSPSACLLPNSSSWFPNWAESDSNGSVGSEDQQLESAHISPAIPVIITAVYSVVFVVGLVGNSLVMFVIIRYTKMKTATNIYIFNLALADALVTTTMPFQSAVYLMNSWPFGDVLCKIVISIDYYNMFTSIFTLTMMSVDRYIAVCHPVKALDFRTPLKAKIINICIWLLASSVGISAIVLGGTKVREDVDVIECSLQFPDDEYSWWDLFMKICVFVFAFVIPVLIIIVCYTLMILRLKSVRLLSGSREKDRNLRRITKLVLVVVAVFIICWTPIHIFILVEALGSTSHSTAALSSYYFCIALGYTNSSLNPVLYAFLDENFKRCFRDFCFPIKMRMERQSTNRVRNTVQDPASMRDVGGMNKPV
Format: cell membranes, Membrane
Method in brief: (§2)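 Competition binding on ICR mouse brain membranes using selective radioligands: [3H]naltrindole (δ), [3H]DAMGO (μ), [3H]U69593 (κ). Ki reported as mean ± SEM of at least three determinations.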
Cc1[nH]c2c(c1C)C[C@@]1(O)C3Cc4ccc(O)c5c4C1(CCN3CC1CC1)[C@H]2O5 (some centres undefined) was tested, and the Ki was 22 nM.
Cc1[nH]c2c(c1Cc1ccccc1)C[C@@]1(O)C3Cc4ccc(O)c5c4C1(CCN3CC1CC1)[C@H]2O5 (some centres undefined) was tested, and the Ki was 41 nM.
CCCCc1c(C)[nH]c2c1C[C@@]1(O)C3Cc4ccc(O)c5c4C1(CCN3CC1CC1)[C@H]2O5 (some centres undefined) was tested, and the Ki was 39 nM.

Each compound was assayed against Delta-type opioid receptor (Mus musculus) (UniProt P32300) (assay: Activity against Opioid receptor delta 1 on electrically stimulated mouse vas deferens using DADLE as agonist).
Chain of Delta-type opioid receptor (Mus musculus) (P32300 whole entry): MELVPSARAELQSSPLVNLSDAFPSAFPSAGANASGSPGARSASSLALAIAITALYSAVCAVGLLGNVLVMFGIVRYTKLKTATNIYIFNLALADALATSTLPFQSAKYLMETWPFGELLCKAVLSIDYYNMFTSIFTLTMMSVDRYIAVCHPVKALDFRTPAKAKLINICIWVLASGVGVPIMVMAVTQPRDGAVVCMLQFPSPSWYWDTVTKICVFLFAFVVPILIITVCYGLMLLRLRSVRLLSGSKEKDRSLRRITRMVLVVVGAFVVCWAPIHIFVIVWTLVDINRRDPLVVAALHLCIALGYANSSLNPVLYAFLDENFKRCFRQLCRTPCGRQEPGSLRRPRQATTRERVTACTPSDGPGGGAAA
Format: functional, tissue-based
Method in brief: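 Antagonist test in electrically stimulated smooth muscle, DADLE in MVD, morphine or ethylketazocine in GPI: ligand (100 nM) preincubated with the preparation 15 min before agonist testing. IC50 ratio = agonist IC50 with test compound / control IC50 in same preparation; Ke = [antagonist]/(IC50 ratio − 1).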
Cc1[nH]c2c(c1C)C[C@@]1(O)C3Cc4ccc(O)c5c4C1(CCN3CC1CC1)[C@H]2O5 (some centres undefined) was tested, and the Ke was 14.8 nM.
In the case of CCCCc1c(CC(C)C)[nH]c2c1C[C@@]1(O)C3Cc4ccc(O)c5c4C1(CCN3CC1CC1)[C@H]2O5 (some centres undefined), the Ke is reported as 11.4 nM.
With Cc1[nH]c2c(c1Cc1ccccc1)C[C@@]1(O)C3Cc4ccc(O)c5c4C1(CCN3CC1CC1)[C@H]2O5 (some centres undefined) the Ke was 2.1 nM.
For CCCCc1c(C)[nH]c2c1C[C@@]1(O)C3Cc4ccc(O)c5c4C1(CCN3CC1CC1)[C@H]2O5 (some centres undefined), the Ke was 6.7 nM.

The compounds below were run against Delta-type opioid receptor (Mus musculus, UniProt P32300) (assay: Binding affinity against Opioid receptor delta 1 receptor binding in ICR mouse brain membranes using the radioligand [3H]naltrindole).
Chain of Delta-type opioid receptor (P32300 whole entry): as above
Format: cell membranes, Membrane
Method in brief: as §2
In the case of Cc1[nH]c2c(c1C)C[C@@]1(O)C3Cc4ccc(O)c5c4C1(CCN3CC1CC1)[C@H]2O5 (some centres undefined), the Ki is reported as 0.41 nM.
With Cc1[nH]c2c(c1Cc1ccccc1)C[C@@]1(O)C3Cc4ccc(O)c5c4C1(CCN3CC1CC1)[C@H]2O5 (some centres undefined) the Ki was 0.35 nM.
CCCCc1c(C)[nH]c2c1C[C@@]1(O)C3Cc4ccc(O)c5c4C1(CCN3CC1CC1)[C@H]2O5 (some centres undefined) was tested, and the Ki was 12 nM.

Each compound was assayed against Mu-type opioid receptor (Mus musculus, UniProt P42866) (assay: Binding affinity against Opioid receptor mu 1 binding in ICR mouse brain membranes using the radioligand [3H][Ala2,Glyol5]enkephalin).
Chain of Mu-type opioid receptor (P42866 whole entry): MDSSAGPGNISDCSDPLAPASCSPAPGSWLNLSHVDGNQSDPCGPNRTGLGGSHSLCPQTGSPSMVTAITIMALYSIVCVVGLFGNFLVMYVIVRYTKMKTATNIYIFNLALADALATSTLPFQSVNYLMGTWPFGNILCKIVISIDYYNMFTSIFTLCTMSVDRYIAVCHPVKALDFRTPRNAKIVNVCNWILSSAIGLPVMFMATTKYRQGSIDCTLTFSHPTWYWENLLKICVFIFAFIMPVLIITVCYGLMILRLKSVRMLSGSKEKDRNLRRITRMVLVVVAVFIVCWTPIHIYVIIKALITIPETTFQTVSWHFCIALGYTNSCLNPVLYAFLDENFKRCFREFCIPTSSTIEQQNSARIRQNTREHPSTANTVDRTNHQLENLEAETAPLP
Format: cell membranes, Membrane
Method in brief: as §2
In the case of Cc1[nH]c2c(c1C)C[C@@]1(O)C3Cc4ccc(O)c5c4C1(CCN3CC1CC1)[C@H]2O5 (some centres undefined), the Ki is reported as 39 nM.
Cc1[nH]c2c(c1Cc1ccccc1)C[C@@]1(O)C3Cc4ccc(O)c5c4C1(CCN3CC1CC1)[C@H]2O5 (some centres undefined) showed a Ki of 28 nM.
In the case of CCCCc1c(C)[nH]c2c1C[C@@]1(O)C3Cc4ccc(O)c5c4C1(CCN3CC1CC1)[C@H]2O5 (some centres undefined), the Ki is reported as 57 nM.

What follows are compounds tested against Kappa-type opioid receptor (Homo sapiens) (UniProt P41145) (assay: Selectivity ratio measured as the delta IC50 to that of kappa IC50 values.).
Chain of Kappa-type opioid receptor (Homo sapiens) (P41145 whole entry): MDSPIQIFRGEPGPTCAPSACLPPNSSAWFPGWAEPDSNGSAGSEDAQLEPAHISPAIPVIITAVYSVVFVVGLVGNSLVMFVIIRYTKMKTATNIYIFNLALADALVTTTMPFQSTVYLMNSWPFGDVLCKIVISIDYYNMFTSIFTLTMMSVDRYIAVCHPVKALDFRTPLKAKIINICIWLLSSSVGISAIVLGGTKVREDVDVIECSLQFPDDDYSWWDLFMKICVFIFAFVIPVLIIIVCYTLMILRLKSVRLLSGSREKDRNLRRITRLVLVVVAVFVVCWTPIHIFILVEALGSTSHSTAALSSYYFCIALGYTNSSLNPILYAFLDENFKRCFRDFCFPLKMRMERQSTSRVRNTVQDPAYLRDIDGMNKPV
Format: functional
In the case of CC(C)Cc1[nH]c2c(c1-c1ccccc1)C[C@@]1(O)C3Cc4ccc(O)c5c4C1(CCN3CC1CC1)[C@H]2O5 (some centres undefined), the Selectivity ratio is reported as 0.2.
Cc1[nH]c2c(c1C)C[C@@]1(O)C3Cc4ccc(O)c5c4C1(CCN3CC1CC1)[C@H]2O5 (some centres undefined) showed a Selectivity ratio of 7.
For CCCCc1c(CC(C)C)[nH]c2c1C[C@@]1(O)C3Cc4ccc(O)c5c4C1(CCN3CC1CC1)[C@H]2O5 (some centres undefined), the Selectivity ratio was 10.
For Cc1[nH]c2c(c1-c1ccccc1)C[C@@]1(O)C3Cc4ccc(O)c5c4C1(CCN3CC1CC1)[C@H]2O5 (some centres undefined), the Selectivity ratio was 1.6.
With Cc1[nH]c2c(c1Cc1ccccc1)C[C@@]1(O)C3Cc4ccc(O)c5c4C1(CCN3CC1CC1)[C@H]2O5 (some centres undefined) the Selectivity ratio was 50.
With CCCCc1c(C)[nH]c2c1C[C@@]1(O)C3Cc4ccc(O)c5c4C1(CCN3CC1CC1)[C@H]2O5 (some centres undefined) the Selectivity ratio was 17.

The compounds below were run against Delta-type opioid receptor (Homo sapiens) (UniProt P41143) (assay: Selectivity ratio measured as the kappa Ki to that of delta Ki values.).
Chain of Delta-type opioid receptor (Homo sapiens) (P41143 whole entry): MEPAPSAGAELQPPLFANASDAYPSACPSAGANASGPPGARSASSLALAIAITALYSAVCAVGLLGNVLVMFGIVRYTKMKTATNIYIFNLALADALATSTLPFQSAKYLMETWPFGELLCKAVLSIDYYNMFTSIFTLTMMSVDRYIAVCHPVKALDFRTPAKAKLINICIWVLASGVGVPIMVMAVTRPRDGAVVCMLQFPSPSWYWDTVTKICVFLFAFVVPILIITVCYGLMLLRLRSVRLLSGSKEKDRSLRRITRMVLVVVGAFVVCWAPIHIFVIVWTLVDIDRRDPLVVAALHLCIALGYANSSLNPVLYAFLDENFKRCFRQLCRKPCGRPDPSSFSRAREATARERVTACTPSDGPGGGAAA
Method in brief: (§3)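 Ki selectivity ratio = Ki at κ or μ (ICR mouse brain membranes, [3H]U69593 or [3H]DAMGO) divided by Ki at δ ([3H]naltrindole competition).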
Cc1[nH]c2c(c1C)C[C@@]1(O)C3Cc4ccc(O)c5c4C1(CCN3CC1CC1)[C@H]2O5 (some centres undefined) showed a Selectivity ratio of 53.7.
Cc1[nH]c2c(c1Cc1ccccc1)C[C@@]1(O)C3Cc4ccc(O)c5c4C1(CCN3CC1CC1)[C@H]2O5 (some centres undefined) showed a Selectivity ratio of 117.
CCCCc1c(C)[nH]c2c1C[C@@]1(O)C3Cc4ccc(O)c5c4C1(CCN3CC1CC1)[C@H]2O5 (some centres undefined) showed a Selectivity ratio of 3.3.

The compounds below were run against Delta-type opioid receptor (Homo sapiens) (UniProt P41143) (assay: Selectivity ratio measured as the mu Ki to that of delta Ki values.).
Method in brief: as §3
With Cc1[nH]c2c(c1C)C[C@@]1(O)C3Cc4ccc(O)c5c4C1(CCN3CC1CC1)[C@H]2O5 (some centres undefined) the Selectivity ratio was 95.
Compound Cc1[nH]c2c(c1Cc1ccccc1)C[C@@]1(O)C3Cc4ccc(O)c5c4C1(CCN3CC1CC1)[C@H]2O5 (some centres undefined) has a Selectivity ratio of 80.
CCCCc1c(C)[nH]c2c1C[C@@]1(O)C3Cc4ccc(O)c5c4C1(CCN3CC1CC1)[C@H]2O5 (some centres undefined) showed a Selectivity ratio of 4.8.

These compounds were tested against Mu-type opioid receptor (Homo sapiens) (UniProt P35372) (assay: Selectivity ratio measured as the delta IC50 to that of mu IC50 values.).
Chain of Mu-type opioid receptor (Homo sapiens) (P35372 whole entry): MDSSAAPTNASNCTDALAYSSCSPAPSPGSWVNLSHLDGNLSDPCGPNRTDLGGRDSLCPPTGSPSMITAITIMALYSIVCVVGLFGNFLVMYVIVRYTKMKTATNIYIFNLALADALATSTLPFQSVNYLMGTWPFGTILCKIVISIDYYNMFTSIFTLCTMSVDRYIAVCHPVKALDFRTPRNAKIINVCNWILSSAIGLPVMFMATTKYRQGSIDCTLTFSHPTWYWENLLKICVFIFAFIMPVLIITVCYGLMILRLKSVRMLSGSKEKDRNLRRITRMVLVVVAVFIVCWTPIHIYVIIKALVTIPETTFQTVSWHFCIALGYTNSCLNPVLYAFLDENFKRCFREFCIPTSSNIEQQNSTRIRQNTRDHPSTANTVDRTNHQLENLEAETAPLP
Format: functional
CC(C)Cc1[nH]c2c(c1-c1ccccc1)C[C@@]1(O)C3Cc4ccc(O)c5c4C1(CCN3CC1CC1)[C@H]2O5 (some centres undefined) showed a Selectivity ratio of 0.2.
With Cc1[nH]c2c(c1C)C[C@@]1(O)C3Cc4ccc(O)c5c4C1(CCN3CC1CC1)[C@H]2O5 (some centres undefined) the Selectivity ratio was 5.
For CCCCc1c(CC(C)C)[nH]c2c1C[C@@]1(O)C3Cc4ccc(O)c5c4C1(CCN3CC1CC1)[C@H]2O5 (some centres undefined), the Selectivity ratio was 10.
For Cc1[nH]c2c(c1-c1ccccc1)C[C@@]1(O)C3Cc4ccc(O)c5c4C1(CCN3CC1CC1)[C@H]2O5 (some centres undefined), the Selectivity ratio was 1.6.
Work on Cc1[nH]c2c(c1Cc1ccccc1)C[C@@]1(O)C3Cc4ccc(O)c5c4C1(CCN3CC1CC1)[C@H]2O5 (some centres undefined) yielded a Selectivity ratio of 50.
CCCCc1c(C)[nH]c2c1C[C@@]1(O)C3Cc4ccc(O)c5c4C1(CCN3CC1CC1)[C@H]2O5 (some centres undefined) gave a Selectivity ratio of 8.

What follows are compounds tested against Delta-type opioid receptor (Mus musculus) (UniProt P32300) (assay: Agonist activity in mouse vas deferens assay relative to DADLE).
Format: functional, tissue-based
Method in brief: as §1
CC(C)Cc1[nH]c2c(c1-c1ccccc1)C[C@@]1(O)C3Cc4ccc(O)c5c4C1(CCN3CC1CC1)[C@H]2O5 (some centres undefined) gave an IC50 ratio of 0.76.
For Cc1[nH]c2c(c1C)C[C@@]1(O)C3Cc4ccc(O)c5c4C1(CCN3CC1CC1)[C@H]2O5 (some centres undefined), the IC50 ratio was 7.7.
Work on CCCCc1c(CC(C)C)[nH]c2c1C[C@@]1(O)C3Cc4ccc(O)c5c4C1(CCN3CC1CC1)[C@H]2O5 (some centres undefined) yielded an IC50 ratio of 9.8.
With Cc1[nH]c2c(c1-c1ccccc1)C[C@@]1(O)C3Cc4ccc(O)c5c4C1(CCN3CC1CC1)[C@H]2O5 (some centres undefined) the IC50 ratio was 1.6.
In the case of Cc1[nH]c2c(c1Cc1ccccc1)C[C@@]1(O)C3Cc4ccc(O)c5c4C1(CCN3CC1CC1)[C@H]2O5 (some centres undefined), the IC50 ratio is reported as 50.
CCCCc1c(C)[nH]c2c1C[C@@]1(O)C3Cc4ccc(O)c5c4C1(CCN3CC1CC1)[C@H]2O5 (some centres undefined) was tested, and the IC50 ratio was 16.8.

What follows are compounds tested against Kappa-type opioid receptor (Cavia porcellus) (UniProt P41144) (assay: Agonist activity against guinea pig ileum kappa receptor relative to ethylketazocine).
Chain of Kappa-type opioid receptor (Cavia porcellus) (P41144 whole entry): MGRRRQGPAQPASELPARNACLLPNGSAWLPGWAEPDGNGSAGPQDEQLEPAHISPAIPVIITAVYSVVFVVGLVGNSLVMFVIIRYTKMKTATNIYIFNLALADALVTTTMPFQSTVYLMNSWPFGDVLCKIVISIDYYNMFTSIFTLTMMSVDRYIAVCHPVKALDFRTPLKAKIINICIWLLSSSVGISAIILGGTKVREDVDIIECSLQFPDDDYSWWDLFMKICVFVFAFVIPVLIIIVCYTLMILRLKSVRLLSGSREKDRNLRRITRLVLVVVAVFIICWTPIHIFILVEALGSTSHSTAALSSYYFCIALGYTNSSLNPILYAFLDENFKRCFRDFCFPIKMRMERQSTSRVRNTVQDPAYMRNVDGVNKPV
Format: functional, tissue-based
Method in brief: as §1
CC(C)Cc1[nH]c2c(c1-c1ccccc1)C[C@@]1(O)C3Cc4ccc(O)c5c4C1(CCN3CC1CC1)[C@H]2O5 (some centres undefined) was tested, and the IC50 ratio was 1.3.
Cc1[nH]c2c(c1C)C[C@@]1(O)C3Cc4ccc(O)c5c4C1(CCN3CC1CC1)[C@H]2O5 (some centres undefined) gave an IC50 ratio of 1.4.
Compound CCCCc1c(CC(C)C)[nH]c2c1C[C@@]1(O)C3Cc4ccc(O)c5c4C1(CCN3CC1CC1)[C@H]2O5 (some centres undefined) has an IC50 ratio of 0.99.
Compound Cc1[nH]c2c(c1-c1ccccc1)C[C@@]1(O)C3Cc4ccc(O)c5c4C1(CCN3CC1CC1)[C@H]2O5 (some centres undefined) has an IC50 ratio of 0.98.
With Cc1[nH]c2c(c1Cc1ccccc1)C[C@@]1(O)C3Cc4ccc(O)c5c4C1(CCN3CC1CC1)[C@H]2O5 (some centres undefined) the IC50 ratio was 1.3.
CCCCc1c(C)[nH]c2c1C[C@@]1(O)C3Cc4ccc(O)c5c4C1(CCN3CC1CC1)[C@H]2O5 (some centres undefined) showed an IC50 ratio of 0.95.
